Experimental data from ChEMBL document CHEMBL1914311, “Sugar-based peptidomimetics inhibit amyloid β-peptide aggregation” (Eur J Med Chem, 2011).
Active and inactive are the calls of the source. The calls are words filed in the database; no cut-off is given here. Numbered stars: 1 amine (or outer) side, 2 acyl side, 3 side chain; on linkers, the order of the positions; unused ones are H or OH. Square brackets hold non-standard residues; d marks the D form. Peptide text beside a SMILES is read from it. * marks the point of attachment. X1 = O=C(CCOC[C@H]1O[C@@H](OCCCN[*:1])[C@H](O)[C@@H](O)[C@@H]1O)[*:2]; X2 = O=C(CCOC[C@H]1O[C@@H](OCCN[*:1])[C@H](O)[C@@H](O)[C@@H]1O)[*:2]; X3 = O=C(CCOC[C@H]1O[C@H](OCCCN[*:1])[C@H](O)[C@@H](O)[C@@H]1O)[*:2]; X4 = O=C(CCOC[C@H]1O[C@H](OCCN[*:1])[C@H](O)[C@@H](O)[C@@H]1O)[*:2]; Boc = CC(C)(C)OC(=O)*

How the values were obtained:
[1] = target: T1, Islet amyloid polypeptide (Homo sapiens) (UniProt P10997); assay: Inhibition of IAPP fibril formation assessed as inhibition of aggregate formation at 1:10 protein to compound ratio by thioflavin T fluorescence assay relative to untreated control; conditions: concentration not given here
T1 sequence (whole entry): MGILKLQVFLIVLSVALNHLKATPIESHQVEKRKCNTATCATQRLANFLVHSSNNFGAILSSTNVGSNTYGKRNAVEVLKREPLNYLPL
In short: (§1)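 IAPP was made synthetic with an amidated C-terminus, pretreated with HFIP, and taken up in DMSO. It was used at 5 μM with 10 μM ThT in 10 mM Tris/HCl, 100 mM NaCl, pH 7.4, with 2.5% DMSO final. Compound was added at a 1:10 peptide:compound ratio. Fluorescence was read over time (ex 440, em 485 nm), 2–6 runs on different days. Lag extension was calculated as t(+compound)/t(alone). Plateau reduction was (F − F+compound)/F × 100%.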

[2] = Inhibition of amyloid beta (1 to 40) fibril formation at 1:1 protein to compound ratio by thioflavin T fluorescence assay relative to untreated control; conditions: concentration not given here
In short: (§2)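 HFIP-pretreated synthetic Aβ1-40 (DMSO stock) was used at 20 μM with compound at 1:1 or 1:0.1 peptide:compound ratios. The mixture contained 10 μM ThT in 10 mM Tris/HCl, 100 mM NaCl, pH 7.4, with 2.5% DMSO final. Fluorescence (ex 440, em 485 nm) was followed over time on aliquots, 2–6 runs on different days. Lag extension was taken as t(+compound)/t(alone), and plateau reduction as a percent decrease versus peptide alone.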

[3] = Inhibition of amyloid beta (1 to 40) fibril formation assessed as fold increase in lag time for aggregate formation at 1:1 protein to compound ratio by thioflavin T fluorescence assay relative to untreated control; in short: as §2
[4] = Solubility of compound in water; format: physicochemical; conditions: buffer
[5] = target: T1, Islet amyloid polypeptide (Homo sapiens); assay: Inhibition of IAPP fibril formation assessed as fold increase in lag time for aggregate formation at 1:10 protein to compound ratio by thioflavin T fluorescence assay relative to untreated control; in short: as §1
[6] = Binding affinity to amyloid beta (1 to 40) at 1 mM by STD-NMR spectroscopy
In short: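 1D saturation transfer difference NMR was run in 50 mM sodium phosphate, 150 mM NaCl, pH 7.0, 10% D2O. Compound was at 1 mM and Aβ1-40 at 0.25 mM. Saturation used a cascade of Gaussian selective pulses (50 ms each, B1 0.16 kHz) lasting 2 s in total, applied alternately at -1 and +30 ppm. Compound-alone spectra served as control.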

[7] = Inhibition of amyloid beta (1 to 40) fibril formation assessed as lag time for aggregate formation at 1:0.1 protein to compound ratio by thioflavin T fluorescence assay relative to untreated control; in short: as §2
[8] = Inhibition of amyloid beta (1 to 40) fibril formation assessed as lag time for aggregate formation at 1:1 protein to compound ratio by thioflavin T fluorescence assay relative to untreated control; in short: as §2
[9] = Binding affinity to amyloid beta (1 to 40) at 1:20 protein to compound ratio up to 1 hr by STD-NMR spectroscopy
In short: (§3)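 STD-NMR used diluted Aβ1-40 (30 μM) at a 1:20 peptide:compound ratio, followed over time. Buffer was 50 mM sodium phosphate, 150 mM NaCl, pH 7.0, 10% D2O. A cascade of Gaussian selective pulses (50 ms, B1 0.16 kHz, 2 s total) was applied alternately at -1 and +30 ppm.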

[10] = target: T1, Islet amyloid polypeptide (Homo sapiens); assay: Inhibition of IAPP fibril formation at 1:10 protein to compound ratio after 24 hrs by transmission electron microscopy analysis
In short: (§4)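 IAPP and compound (1:10) were incubated under the ThT assay conditions: 10 mM Tris·HCl, 100 mM NaCl, pH 7.4. Aliquots were taken at 3 h and 24 h, adsorbed onto carbon-coated copper grids for 2 min, negatively stained, and imaged by transmission electron microscopy.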

[11] = Binding affinity to amyloid beta (1 to 40) assessed as negative chemical shift by NMR spectroscopy analysis
In short: (§5)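 Synthetic C-terminally amidated Aβ1-40 was studied by NMR in 50 mM sodium phosphate, 150 mM NaCl, pH 7.0, with 10% D2O. 2D NOESY spectra were recorded with a 0.2 s mixing time.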

[12] = Inhibition of amyloid beta (1 to 40) fibril formation assessed as appearance of spherical aggregates at 1:01 protein to compound ratio after 2 weeks by transmission electron microscopy analysis
[13] = Binding affinity to amyloid beta (1 to 40) at 1:20 protein to compound ratio after 2 weeks by STD-NMR spectroscopy; in short: as §3
[14] = target: T1, Islet amyloid polypeptide (Homo sapiens); assay: Inhibition of IAPP fibril formation at 1:10 protein to compound ratio after 3 hrs by transmission electron microscopy analysis; in short: as §4
[15] = Binding affinity to amyloid beta (1 to 40) assessed as negative chemical shift at 1 mM by 2D NOESY spectroscopy analysis; in short: as §5
[16] = Inhibition of amyloid beta (1 to 40) fibril formation assessed as appearance of spherical aggregates at 1:1 protein to compound ratio after 2 weeks by transmission electron microscopy analysis
In short: (§6)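 Aβ1-40 and compound were incubated at a 1:1 ratio in 10 mM Tris·HCl, 100 mM NaCl, pH 7.4, under the ThT assay conditions. Aliquots were taken after 1 day, 2 days and 2 weeks. They were adsorbed onto carbon-coated grids for 2 min, negatively stained, and imaged by TEM.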

[17] = Inhibition of amyloid beta (1 to 40) fibril formation assessed as appearance of spherical aggregates at 1:1 protein to compound ratio after 1 to 2 days by transmission electron microscopy analysis; in short: as §6
[18] = Inhibition of amyloid beta (1 to 40) fibril formation assessed as appearance of spherical aggregates at 1:01 protein to compound ratio after 1 to 2 days by transmission electron microscopy analysis

| inhibition [1] [%] | inhibition [2] [%] | fold change (FC) [3] | solubility [4] | fold change (FC) [5] | Activity [6] | TIME [7] [h] | TIME [8] [h] | Activity [9] | inhibition [10] | Activity [11] | inhibition [12] | Activity [13] | inhibition [14] | inhibition [16] | inhibition [17] | inhibition [18] | Compound | Activity [15] |
| --- | --- | --- | --- | --- | --- | --- | --- | --- | --- | --- | --- | --- | --- | --- | --- | --- | --- | --- |
| 9 | 60 | 3.4 | soluble | 1 | – | – | – | – | – | – | – | – | – | – | – | – | COC(=O)[C@H](CC(C)C)NC(=O)[C@@H](NC(=O)CCOC[C@H]1O[C@H](OCCCNC(=O)[C@@H](NC(=O)[C@H](C)NC(=O)OC(C)(C)C)C(C)C)[C@H](O)[C@@H](O)[C@@H]1O)C(C)C (Boc-AV[X3]VL-OMe) | – |
| – | 22 | 3.4 | soluble | – | – | – | – | – | – | – | – | – | – | – | – | – | COC(=O)[C@H](CC(C)C)NC(=O)[C@@H](NC(=O)CCOC[C@H]1O[C@H](OCCNC(=O)[C@@H](NC(=O)[C@H](C)NC(=O)OC(C)(C)C)C(C)C)[C@H](O)[C@@H](O)[C@@H]1O)C(C)C (Boc-AV[X4]VL-OMe) | – |
| 1 | 40 | 3.4 | soluble | 1 | – | – | – | – | – | – | – | – | – | – | – | – | COC(=O)[C@H](CC(C)C)NC(=O)[C@@H](NC(=O)CCOC[C@H]1O[C@@H](OCCNC(=O)[C@@H](NC(=O)[C@H](C)NC(=O)OC(C)(C)C)C(C)C)[C@H](O)[C@@H](O)[C@@H]1O)C(C)C (Boc-AV[X2]VL-OMe) | – |
| 5 | 52 | 3 | soluble | 1 | Active | 26 | 41 | inactive | inactive | inactive | inactive | Active | inactive | Active | Active | Active | COC(=O)[C@H](CC(C)C)NC(=O)[C@@H](NC(=O)CCOC[C@H]1O[C@@H](OCCCNC(=O)[C@@H](NC(=O)[C@H](C)NC(=O)OC(C)(C)C)C(C)C)[C@H](O)[C@@H](O)[C@@H]1O)C(C)C (Boc-AV[X1]VL-OMe) | Active |
